Source: PubChem BioAssay (several laboratories)
A selection: hits, their analogues and other compounds. The true share with any hit is near 2.2%.
Hck Nef HTS = human Hck-Nef kinase inhibition; P08631; Recombinant Hck-YEEI plus Nef, Z-Lyte FRET kinase assay; inhibition, % at 20 µM; 220,000 tested, 0.68% active;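 active = Hck-Nef kinase inhibition above about 50%, limit read from the data; inactive = inhibition below that limit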;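 note: 0% = DMSO with Hck plus Nef and 100% = Hck alone without Nef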
Runt-SMMHC FRET = Runt domain-CBFb-SMMHC interaction inhibition | Cerulean-Runt/Venus-CBFb-SMMHC FRET ratio 530/480, 1 h | inhibition, % at 20 µM | 220,000 tested, 0.74% active | Q01196+Q13951;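 active = mean inhibition across duplicate retests at 20 µM reaching about 50%, limit read from the data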;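 note: 0% = DMSO wells and 100% = wells with excess untagged CBFb-SMMHC; inhibitors lower the FRET ratio by blocking Runt binding to CBFb-SMMHC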
RanGTP-Impb inh = inhibitors of RanGTP-importin-beta interaction, primary screen, biochemical, FRET, CFP-Ran, YFP-importin-beta, homogeneous. cell-free CFP-Ran/YFP-importin-beta FRET ratio. inhibition, % (test concentration not listed). 300,000 tested, 1.1% active;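 active = more than half of the replicate wells show a fall in the fluorescence ratio signal beyond about 16%, limit read from the data, passing the limit was not always enough; inconclusive = exactly half of the replicate wells pass the set limit; inactive = fewer than half of replicates pass the limit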;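 note: 0% = DMSO wells and 100% = Ran loaded with GDP instead of GTP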
eIF4E 4G PPI = eIF4E/eIF4G interaction inhibition in translation initiation; P63073+Q04637; TR-FRET eIF4E-eIF4GI(517-606) binding, 2 h; inhibition, % at 21.7 µM; 220,000 tested, 0.37% active; AID 782;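 active = inhibition above about 30%, limit read from the data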;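 note: 0% = full FRET control wells and 100% = background wells lacking eIF4GI fragment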
Runt-CBFb FRET = Runt domain-CBFb interaction inhibition; Q01196+Q13951; Cerulean-Runt/Venus-CBFb FRET ratio 530/480, 1 h; inhibition, % at 20 µM; 220,000 tested, 0.46% active; AID 1496;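 active = inhibition over about 50% at 20 µM in the single-dose screen, limit read from the data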;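 note: 0% = DMSO wells and 100% = excess unlabeled CBFb competitor control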
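Measured by: fluorescence energy transfer, 422 nm excitation, 530/480 nm emission; test system: Cerulean-tagged RUNX1 Runt domain (FRET donor) fusion protein; buffer or medium: Tris pH 7.5 buffer with BSA; compound: one dose, 20 µM compound, 1% DMSO; times: two 1 h room-temperature incubations shielded from light; benchmarks: unlabeled CBFb 5 µM, positive control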
PERK inhibitor = blocks human PERK kinase; Q9NZJ5; inhibition, % at 5.6 µM; 220,000 tested, 0.17% active; CHO PERK-DD fusion, SEAP luminescence translation reporter;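 active = inhibition above the mean inhibition of all tested compounds plus 3 SD, set separately per screening campaign, cut at about 2.9% in these data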;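 note: PERK kinase domain activated by AP20187 dimerizer at 100 nM; 0% = DMSO with dimerizer and 100% = rapamycin at 8.4 µM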
Target sequence (Q9NZJ5 whole entry, looked up, the tested form may be a part): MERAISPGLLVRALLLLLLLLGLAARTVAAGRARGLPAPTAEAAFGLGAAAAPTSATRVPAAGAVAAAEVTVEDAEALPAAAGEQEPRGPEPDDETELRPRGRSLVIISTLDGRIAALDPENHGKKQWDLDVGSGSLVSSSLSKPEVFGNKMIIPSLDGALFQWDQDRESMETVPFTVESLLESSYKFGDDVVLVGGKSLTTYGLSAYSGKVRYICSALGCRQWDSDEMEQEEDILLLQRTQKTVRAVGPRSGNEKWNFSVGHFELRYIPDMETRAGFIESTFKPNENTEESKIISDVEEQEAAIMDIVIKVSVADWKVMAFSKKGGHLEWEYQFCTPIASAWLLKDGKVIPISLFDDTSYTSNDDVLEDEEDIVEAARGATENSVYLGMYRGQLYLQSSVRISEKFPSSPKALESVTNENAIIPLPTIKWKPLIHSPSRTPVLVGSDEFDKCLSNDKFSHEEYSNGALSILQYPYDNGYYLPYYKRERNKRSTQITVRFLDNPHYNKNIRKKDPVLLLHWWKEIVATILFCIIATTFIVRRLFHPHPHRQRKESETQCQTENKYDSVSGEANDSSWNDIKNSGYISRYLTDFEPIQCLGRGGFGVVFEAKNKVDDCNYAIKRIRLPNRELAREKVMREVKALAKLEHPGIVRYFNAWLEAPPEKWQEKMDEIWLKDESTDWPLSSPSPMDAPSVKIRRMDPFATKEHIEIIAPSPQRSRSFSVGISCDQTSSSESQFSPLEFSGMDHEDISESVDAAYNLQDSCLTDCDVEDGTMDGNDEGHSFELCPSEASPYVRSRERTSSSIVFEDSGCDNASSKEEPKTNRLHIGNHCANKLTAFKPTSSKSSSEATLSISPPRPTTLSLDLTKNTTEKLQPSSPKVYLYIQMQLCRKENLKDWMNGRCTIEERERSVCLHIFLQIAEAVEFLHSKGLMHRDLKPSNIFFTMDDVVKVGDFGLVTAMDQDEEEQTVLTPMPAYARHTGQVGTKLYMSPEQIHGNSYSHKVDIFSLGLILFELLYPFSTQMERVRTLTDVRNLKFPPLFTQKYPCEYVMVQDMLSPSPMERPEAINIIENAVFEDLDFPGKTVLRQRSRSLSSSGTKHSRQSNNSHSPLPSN
Starred values were filed as active, the others as inactive; ? = inconclusive; nt = no result given; [ ] = remark or other dose.

SMILES	Hck Nef HTS	Runt-SMMHC FRET	RanGTP-Impb inh	eIF4E 4G PPI	Runt-CBFb FRET	PERK inhibitor
CCOC(=O)c1c(NC(=O)Nc2ccc(C)cc2)sc2c1CCN(C)C2	-3	13	9	0	22	-1
COc1cccc(CC2(CO)CCCN(S(=O)(=O)N(C)C)C2)c1 (stereo not drawn)	16	-2	0	-1	2	0
CCc1nnc(NS(=O)(=O)c2ccc(NC(=S)NC(=O)/C=C/c3ccccc3)cc2)s1	5	-3	-3	2	-4	1
COc1cc(-c2nc(=S)[nH][nH]2)cc(OC)c1OC	21	44	2	1	38	1
O=[N+]([O-])c1ccc(NC(=S)N2CCOCC2)cc1	-19	1	-4	0	2	0
CC1=Nc2ccccc2/C1=C/c1sc(=N)n(-c2nccs2)c1O	1	-112	23*	4	-42	-2
CCc1nc(SCC(=O)c2ccc3c(c2)OCCO3)c2ccccc2n1	2	56*	12	4	29	-1
Cc1cc(/C=N/NC(=O)Cn2c3ccccc3c(=O)c3ccccc32)c(C)n1-c1ccc(Cl)cc1	35	nt	nt	3	101*	0
COc1ccc2[nH]cc(C(=O)CN3CCN(C(=O)c4ccco4)CC3)c2c1	1	0	9	5	1	1
C=CCn1c2ccccc2c(=O)c2cc(C#Cc3ccsc3)ccc21	nt	nt	24*	nt	nt	nt
CN1CCCN(C(=O)c2cc3c(s2)CCCC3)CC1	nt	nt	-1	nt	nt	nt
N#CC1=C(N)N2C(=C(C#N)C1c1cccc(Br)c1)Nc1ccccc12 (stereo not drawn)	4	64*	28*	3	20	1
O=C(CSc1nc(Cc2ccccc2)nc2ccccc12)c1ccc2c(c1)OCCO2	3	32	?	-38	11	-1
O=C(O)CCC(=O)Nc1ccc(S(=O)(=O)N2CCCC2)cc1	-11	4	4	-10	1	-1
CC(=O)c1ccc(NC(=O)c2ccc3nc(-c4ccco4)c(-c4ccco4)nc3c2)cc1	0	-69	35*	47*[fluorescence artefact?]	-4	0
CC(=O)N=c1c(C#N)cc2c(=O)n3ccccc3nc2n1Cc1ccccc1	19	81*	32*	2	138*	1
CCN(CC(=O)Nc1ccc(NC(C)=O)cc1)C(=O)Cc1ccc(S(=O)(=O)N2CCOCC2)s1	nt	nt	-5	nt	nt	nt
Cc1ccc(C)c(SCC(=O)NNC(=O)c2csc(N3CCOCC3)n2)c1	nt	nt	-2	nt	nt	nt
CC(C)NC(=O)C1CCN(C2CCN(CC3CC=CCC3)CC2)CC1 (stereo not drawn)	25	nt	5	-1	nt	0
c1ccc(-c2nc(N3CCNCC3)nc3ccccc23)cc1	11	41	13	0	20	-2
Cc1ccc(-c2onc3ccc(C=O)cc23)cc1	1	-7	23*	7	-1	0
Cc1ccccc1-n1nc2c(c1NC(=O)c1cc3ccccc3oc1=O)CS(=O)(=O)C2	1	39	17*	6	10	0
Cn1cccc1/C=C1\SC(=S)N(NC(=O)c2ccccc2O)C1=O	14	-44	3	-5	-21	1
CCN1CCN(CCNC(=O)c2ccc(/C=C3/Sc4ccccc4N(Cc4cccc(Cl)c4)C3=O)cc2)CC1	-138	33	?	36*	16	1
Cc1c(Cc2ccccc2)c(=O)oc2cc(O)cc(O)c12	42	63*	4	0	24	0
SMILES	Hck Nef HTS	Runt-SMMHC FRET	RanGTP-Impb inh	eIF4E 4G PPI	Runt-CBFb FRET	PERK inhibitor
Cc1nc(C(C)(C)O)n(-c2ccccc2)n1	1	3	3	92*[fluorescence artefact?]	0	2
CCOC(=O)Nc1c2ccccc2nc2ccccc12	39	82*	131*	-4	65*	-1
Cc1cccn2c(=O)c3cc(S(=O)(=O)c4ccccc4)c(=N)n(Cc4cccnc4)c3nc12	nt	nt	139*	nt	nt	nt
COc1cc(C=C(c2nc3ccccc3s2)c2nc3ccccc3s2)cc(OC)c1O	-1	2	36*	2	26	-1
COCc1cc(C)nc(OCC(=O)N/N=C/c2ccc(OC)c(O)c2)c1C#N	4	1	nt	0	1	1
Nc1nnc(SCc2ccccc2Cl)s1	-7	1	4	77*	-1	1
O=C(O)CSc1nnc(COc2cccc3cccnc23)n1-c1cccc(C(F)(F)F)c1	4	-2	0	68*	0	1
O=C(Cc1ncon1)Nc1ccc(F)c(F)c1F	-5	-9	2	-1	0	3.6*
O=C(O)CC(C(=O)O)N1C(=O)/C(=C/C=C/c2ccco2)SC1=S (stereo not drawn)	71*	-2	-5	32*	39	2
CCNC(=O)c1cc2c(=O)n3cccc(C)c3nc2n(CCc2ccccc2)c1=N	98*	62*	186*	-2	17	0
CN(Cc1ccccc1F)C(=O)c1ccc(NS(=O)(=O)c2ccc3[nH]c(=O)[nH]c3c2)cc1	nt	nt	-1	nt	nt	nt
Cc1ccc(-c2csc(N)n2)s1	1	32	-1	nt	41	-1
COc1ccc(C(=O)/C=C/Nc2ccc(S(=O)(=O)Nc3nc(C)cc(C)n3)cc2)cc1OC	23	67*	3	6	44	0
CCOc1ccc2cc(C3CC(c4ccco4)=NN3S(C)(=O)=O)c(=O)[nH]c2c1 (stereo not drawn)	24	7	3	36*	31	0
C=CCOc1ccc(C2C(C#N)=C(N)N(Nc3ccccc3)C3=C2C(=O)CC(C)(C)C3)cc1OC (stereo not drawn)	8	94*	7	2	37	-1
O=C1NC(c2ccc(F)cc2)Oc2ccccc21 (stereo not drawn)	nt	nt	-4	nt	nt	nt
COc1ccc(CC(=O)Nc2nncs2)cc1OC	3	83	3	-3	89*	1
CCOc1ccc(S(=O)(=O)N2CCOCC2)cc1NC(=O)C1CCC1	nt	nt	0	nt	nt	nt
Cn1c(O)c(N=NC(=O)c2ccccc2O)c2ccccc21	17	0	-2	1	-3	1
CCCN1CCc2c(sc(NC(=O)C3CCN(S(=O)(=O)c4cccs4)CC3)c2C(N)=O)C1	nt	nt	151*	nt	nt	nt
CN(C(=S)Nc1ccc(F)cc1)C1(c2ccccc2Cl)CCCCC1=O (stereo not drawn)	2	0	-2	2	88*	-1
Cn1c(-n2c(-c3ccco3)nc3ccccc3c2=O)nc2ccccc21	2	-4	1	2	-2	-1
CC1=C(C(=O)OCC2CCCO2)C(c2ccncc2)C2=C(CC(C)(C)CC2=O)N1 (stereo not drawn)	27	86*	?	-10	42	-1
